Source: ChEMBL document CHEMBL1255290, “Characterization of a novel human immunodeficiency virus type 1 protease inhibitor, A-790742” (Antimicrob Agents Chemother, 2008)

Experiments:
[1] = test system: Human immunodeficiency virus 1; assay: Antiviral activity against HIV1 P13 infected in human MT4 cells derived from viral passages with A-790742 harboring protease M46I, L63P, A71V, and V82G mutation assessed as reduction in viral cytopathogenicity treated 1 hr post infection measured 5 days post infection by MTT assay relative to wild type HIV1 RF; type: functional
Procedure, shortened: (§1)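 For the assay, 10⁶ MT-4 cells were infected at MOI 0.003, washed after 1 h, and plated at 10⁴ cells/well with eight serial compound dilutions in triplicate (0.5% DMSO final). MTT cytopathic read-out at day 5; EC50 from dose-response fitting.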

[2] = test system: Human immunodeficiency virus 1; assay: Antiviral activity against HIV1 P9 infected in human MT4 cells derived from viral passages with A-790742 harboring protease V82V/L and I84V mutation assessed as reduction in viral cytopathogenicity treated 1 hr post infection measured 5 days post infection by MTT assay relative to wild type HIV1 pNL4-3; type: functional; procedure, shortened: as §1
[3] = test system: Human immunodeficiency virus 1; assay: Antiviral activity against HIV1 clone1 infected in HEK293 cells harboring A-790742-selected protease I84V mutation assessed as reduction in viral replication by luciferase reporter gene assay relative to wild type HIV1 pNL4-3; type: functional
Procedure, shortened: (§2)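 Single-cycle assay: HEK-293 cells were cotransfected with luciferase-reporter HIV-1 protease clones plus a VSV-G expression vector. After 4 h, cells were replated at 2 × 10⁴/well over serial inhibitor dilutions in triplicate. Pseudovirus collected at 48 h infected fresh HEK-293 (10⁴/well). Luciferase read 48 h later gave % inhibition versus untreated and EC50. Fold change against WT pNL4-3-Luc (clones 1-4) or RF-Luc (clone 5) is the mean of three experiments.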

[4] = test system: Human immunodeficiency virus 1; assay: Antiviral activity against HIV1 P21 infected in human MT4 cells derived from viral passages with A-790742 harboring protease L23I, L33F, K45I, A71A/V, V77I, V82L, and I84V mutation assessed as reduction in viral cytopathogenicity treated 1 hr post infection measured 5 days post infection by MTT assay relative to wild type HIV1 pNL4-3; type: functional; procedure, shortened: as §1
[5] = test system: Human immunodeficiency virus 1; assay: Antiviral activity against HIV1 clone4 infected in HEK293 cells harboring A-790742-selected protease L33F, A71V, G73S, V77I, V82L, and I84V mutation assessed as reduction in viral replication by luciferase reporter gene assay relative to wild type HIV1 pNL4-3; type: functional; procedure, shortened: as §2
[6] = test system: Human immunodeficiency virus 1; assay: Antiviral activity against HIV1 clone2 infected in HEK293 cells harboring A-790742-selected protease V82L mutation assessed as reduction in viral replication by luciferase reporter gene assay relative to wild type HIV1 pNL4-3; type: functional; procedure, shortened: as §2
[7] = test system: Human immunodeficiency virus 1; assay: Antiviral activity against HIV1 clone3 infected in HEK293 cells harboring A-790742-selected protease L33F, K45I, V82L, and I84V mutation assessed as reduction in viral replication by luciferase reporter gene assay relative to wild type HIV1 pNL4-3; type: functional; procedure, shortened: as §2
[8] = test system: Human immunodeficiency virus 1; assay: Antiviral activity against HIV1 P15 infected in human MT4 cells derived from viral passages with A-790742 harboring protease L33L/F, K45I, V82L, and I84V mutation assessed as reduction in viral cytopathogenicity treated 1 hr post infection measured 5 days post infection by MTT assay relative to wild type HIV1 pNL4-3; type: functional; procedure, shortened: as §1
[9] = test system: Human immunodeficiency virus 1; assay: Antiviral activity against HIV1 clone5 infected in HEK293 cells harboring A-790742-selected protease L63P, A71V, and V82G mutation assessed as reduction in viral replication by luciferase reporter gene assay relative to wild type HIV1 RF; type: functional; procedure, shortened: as §2
[10] = test system: Human immunodeficiency virus 1; assay: Antiviral activity against HIV1 isolate 12 infected in human MT4 cells obtained from protease inhibitor-resistant patient harboring protease L10I, I13V, K20I, E35D, M36I, M46I, I50V, I54V, R57K, I62V, L63P, A71V, V82A, L89V, L90M, Q92K mutation derived from viral passages with Lopinavir assessed as reduction in viral cytopathogenicity treated 1 hr post infection measured 5 days post infection by …; type: functional
[11] = test system: Human immunodeficiency virus 1; assay: Antiviral activity against HIV1 isolate 2 infected in human MT4 cells obtained from protease inhibitor-resistant patient harboring protease L10I, I15V, G16E, K20R, E35D, M36I, R41K, I54A, R57K, Q61D, A71V, I72R, V82A, L89I, L90M, Q92K mutation derived from viral passages with Lopinavir assessed as reduction in viral cytopathogenicity treated 1 hr post infection measured 5 days post infection by …; type: functional
[12] = test system: Human immunodeficiency virus 1; assay: Antiviral activity against HIV1 isolate 3 infected in human MT4 cells obtained from protease inhibitor-resistant patient harboring protease L10I, E35D, N37D, […], I54V, L63P, A71V, T74P, I84V, L90M, I93L mutation derived from viral passages with Lopinavir assessed as reduction in viral cytopathogenicity treated 1 hr post infection measured 5 days post infection by MTT assay relative to wild type …; type: functional
[13] = test system: Human immunodeficiency virus 1; assay: Antiviral activity against wild-type HIV1 pNL4-3 infected in human MT4 cells assessed as reduction in viral cytopathogenicity treated 1 hr post infection measured 5 days post infection in absence of human serum by MTT assay; type: functional, organism-based; settings: Human immunodeficiency virus 1, pNL4-3, MT4; procedure, shortened: as §1
[14] = test system: Human immunodeficiency virus 1; assay: Antiviral activity against HIV1 isolate 4 infected in human MT4 cells obtained from protease inhibitor-resistant patient harboring protease N37T, M46I, Q58E, I64V, T74K, V77I, V82F, L90M mutation derived from viral passages with Lopinavir assessed as reduction in viral cytopathogenicity treated 1 hr post infection measured 5 days post infection by MTT assay relative to wild type HIV1 pNL4-3; type: functional
[15] = test system: Human immunodeficiency virus 1; assay: Antiviral activity against HIV1 isolate 9 infected in human MT4 cells obtained from protease inhibitor-resistant patient harboring protease L10I, I15I/V, K20R, L33F, E35D, M36I, N37D, R41K, K43I, M46I, I54V, I62V, L63P, A71T, I72T, V82A, I84V, L90M, I93L mutation derived from viral passages with Lopinavir assessed as reduction in viral cytopathogenicity treated 1 hr post infection measured 5 days …; type: functional
[16] = test system: Human immunodeficiency virus 1; assay: Antiviral activity against HIV1 B26 infected in human MT4 cells harboring protease L33F, K45I, M46I, I50V, I54V, A71V, and V82F mutation derived from viral passages with Lopinavir assessed as reduction in viral cytopathogenicity treated 1 hr post infection measured 5 days post infection by MTT assay; type: functional, organism-based; settings: Human immunodeficiency virus 1, B26, MT4; procedure, shortened: as §1
[17] = test system: Human immunodeficiency virus 1; assay: Antiviral activity against HIV1 isolate 11 infected in human MT4 cells obtained from protease inhibitor-resistant patient harboring protease L10I, I15V, K20R, E21Q, E35D, M36I, N37D, R41K, M46L, I54V, I62V, L63P, A71V, T74D, P79A, V82T, I84V, I85V, L90M, I93L mutation derived from viral passages with Lopinavir assessed as reduction in viral cytopathogenicity treated 1 hr post infection measured …; type: functional
[18] = test system: Human immunodeficiency virus 1; assay: Antiviral activity against HIV1 A17 infected in human MT4 cells harboring protease L10F, V32I, M46I, I47V, Q58E, and I84V mutation derived from viral passages with Lopinavir assessed as reduction in viral cytopathogenicity treated 1 hr post infection measured 5 days post infection by MTT assay; type: functional, organism-based; settings: Human immunodeficiency virus 1, A17, MT4; procedure, shortened: as §1
[19] = test system: Human immunodeficiency virus 1; assay: Antiviral activity against HIV1 P25 infected in human MT4 cells harboring protease L10F, G16E, V32I, M46I, I47A, H69Y, I84V, and T91S mutation derived from viral passages with Lopinavir assessed as reduction in viral cytopathogenicity treated 1 hr post infection measured 5 days post infection by MTT assay; type: functional, organism-based; settings: Human immunodeficiency virus 1, P25, MT4; procedure, shortened: as §1
[20] = test system: Human immunodeficiency virus 1; assay: Antiviral activity against wild-type HIV1 RF infected in human MT4 cells assessed as reduction in viral cytopathogenicity treated 1 hr post infection measured 5 days post infection in absence of human serum by MTT assay; type: functional, organism-based; settings: Human immunodeficiency virus 1, RF; procedure, shortened: as §1
[21] = test system: Human immunodeficiency virus 1; assay: Antiviral activity against HIV1 isolate 7 infected in human MT4 cells obtained from protease inhibitor-resistant patient harboring protease L10I, M46M/L, G48V, I54V, L63P, A71V, I72M, V77I, V82A, L90M, I93L mutation derived from viral passages with Lopinavir assessed as reduction in viral cytopathogenicity treated 1 hr post infection measured 5 days post infection by MTT assay relative to wild …; type: functional
[22] = test system: Human immunodeficiency virus 1; assay: Antiviral activity against wild-type HIV1 pNL4-3 infected in human MT4 cells assessed as reduction in viral cytopathogenicity treated 1 hr post infection measured 5 days post infection in presence of 50% human serum by MTT assay; type: functional, organism-based; settings: Human immunodeficiency virus 1, pNL4-3, MT4
[23] = test system: Human immunodeficiency virus 1; assay: Antiviral activity against HIV1 isolate 8 infected in human MT4 cells obtained from protease inhibitor-resistant patient harboring protease L10I, I13V, L33F, E34Q, R41K, M46I, I54V, K55R, R57K, Q58E, I62V, L63P, A71V, I72I/T, G73S, V82A, I84V, L90M mutation derived from viral passages with Lopinavir assessed as reduction in viral cytopathogenicity treated 1 hr post infection measured 5 days post …; type: functional
[24] = test system: Human immunodeficiency virus 1; assay: Antiviral activity against HIV1 isolate 5 infected in human MT4 cells obtained from protease inhibitor-resistant patient harboring protease L10F, I15V, M46I, L63P, A71V, I72L, V82T, I84V, I85V, L90M mutation derived from viral passages with Lopinavir assessed as reduction in viral cytopathogenicity treated 1 hr post infection measured 5 days post infection by MTT assay relative to wild type HIV1 …; type: functional
[25] = test system: Human immunodeficiency virus 1; assay: Antiviral activity against HIV1 isolate 13 infected in human MT4 cells obtained from protease inhibitor-resistant patient harboring protease L10I, K14R, L33F, E34Q, R41K, K45R, M46I, I50V, K55R, L63P, A71V, G73T, V77I, V82A, L90M, I93L mutation derived from viral passages with Lopinavir assessed as reduction in viral cytopathogenicity treated 1 hr post infection measured 5 days post infection by …; type: functional
[26] = test system: Human immunodeficiency virus 1; assay: Antiviral activity against HIV1 isolate 6 infected in human MT4 cells obtained from protease inhibitor-resistant patient harboring protease L10I, L24I, M46I, I54V, K55R, Q58E, L63P, I64V, A71V, V82A, T91A mutation derived from viral passages with Lopinavir assessed as reduction in viral cytopathogenicity treated 1 hr post infection measured 5 days post infection by MTT assay relative to wild type …; type: functional
[27] = test system: Human immunodeficiency virus 1; assay: Antiviral activity against HIV1 isolate 10 infected in human MT4 cells obtained from protease inhibitor-resistant patient harboring protease L10I, I13V, K20R, L33F, E35D, M36I, N37D, I54L, Q58E, I62V, L63P, A71V, V82A, I84V, L90M mutation derived from viral passages with Lopinavir assessed as reduction in viral cytopathogenicity treated 1 hr post infection measured 5 days post infection by MTT …; type: functional

| Compound | Ratio EC50 [1] | Ratio EC50 [2] | Ratio EC50 [3] | Ratio EC50 [4] | Ratio EC50 [5] | Ratio EC50 [6] | Ratio EC50 [7] | Ratio EC50 [8] | Ratio EC50 [9] | EC50 [19] | also measured |
| --- | --- | --- | --- | --- | --- | --- | --- | --- | --- | --- | --- |
| CC(C)(C)NC(=O)[C@@H]1CN(Cc2cccnc2)CCN1C[C@@H](O)C[C@@H](Cc1ccccc1)C(=O)N[C@H]1c2ccccc2C[C@H]1O.O | 31 | 3 | 1 | 14 | 2 | 1 | 5 | 5 | 76 | – | – |
| Cc1c(O)cccc1C(=O)N[C@@H](CSc1ccccc1)[C@H](O)CN1C[C@H]2CCCC[C@H]2C[C@H]1C(=O)NC(C)(C)C | 67 | 5 | 1 | >93 | 2 | 1 | 3 | 6 | 203 | – | – |
| COC(=O)N[C@H](C(=O)N[C@@H](Cc1ccccc1)[C@@H](O)CN(Cc1ccc(-c2ccccn2)cc1)NC(=O)[C@@H](NC(=O)OC)C(C)(C)C)C(C)(C)C [ATAZANAVIR] | 31 | 6 | 1 | 145 | 16 | 1 | 34 | 14 | 39 | 0.355 µM | Ratio EC50 [10]: 3; Ratio EC50 [11]: 172; Ratio EC50 [12]: 89; EC50 [13]: 0.004 µM; Ratio EC50 [14]: 5; Ratio EC50 [15]: 22; EC50 [16]: 0.051 µM; Ratio EC50 [17]: 43; EC50 [18]: 0.296 µM; EC50 [20]: 0.007 µM; Ratio EC50 [21]: 25; EC50 [22]: 0.011 µM; Ratio EC50 [23]: 32; Ratio EC50 [24]: 18; Ratio EC50 [25]: 5; Ratio EC50 [26]: 15; Ratio EC50 [27]: 56 |
| Cc1cccc(C)c1OCC(=O)N[C@@H](Cc1ccccc1)[C@@H](O)C[C@H](Cc1ccccc1)NC(=O)[C@H](C(C)C)N1CCCNC1=O [LOPINAVIR] | – | – | – | – | – | – | – | – | – | > 10 µM | – |
| CC(C)c1nc(CN(C)C(=O)N[C@H](C(=O)N[C@@H](Cc2ccccc2)C[C@H](O)[C@H](Cc2ccccc2)NC(=O)OCc2cncs2)C(C)C)cs1 [RITONAVIR] | 79 | 26.7 | 3 | >141 | 14 | 7 | 79 | 29 | 1386 | – | – |
